According to ChEMBL document CHEMBL3593177, “Benzimidazole derivatives as potential dual inhibitors for PARP-1 and DHODH” (Bioorg Med Chem, 2015):

Tests used:
[1] = biological target: Poly [ADP-ribose] polymerase 1 (Homo sapiens, UniProt P09874); experiment: Inhibition of PARP-1 (unknown origin) assessed as incorporation of biotinylated poly (ADP-ribose) onto histone protein after 60 mins by TACS-Sapphire substarte-based colorimetric analysis
[2] = biological target: T1, Dihydroorotate dehydrogenase (quinone), mitochondrial (Homo sapiens, UniProt Q02127); experiment: Inhibition of DHODH (unknown origin) using L-DHO, DUQ, DCIP as substrate preincubated for 30 mins followed by substrate addition measured after 20 mins by multilabel plate reader analysis
[3] = biological target: T1, Dihydroorotate dehydrogenase (quinone), mitochondrial; experiment: Inhibition of DHODH (unknown origin) using L-DHO, DUQ, DCIP as substrate at 10 uM preincubated for 30 mins followed by substrate addition measured after 20 mins by multilabel plate reader analysis relative to control
Outline: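 Single-concentration screen at 10 µM. DHODH (25 ng) was preincubated with compound for 30 min at room temperature in 50 mM Tris-HCl, 150 mM KCl, 0.8% Triton, pH 8.0, with 1% DMSO final. The reaction was started with a substrate mix of 20 mM L-DHO, 2 mM DUQ and 2 mM DCIP (added-mix concentrations). DCIP reduction was followed as the drop in A610, read from 20 min, every 10 min for 1 h.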

[4] = biological target: T1, Dihydroorotate dehydrogenase (quinone), mitochondrial; experiment: Inhibition of human DHODH using L-DHO, DUQ, DCIP as substrate preincubated for 30 mins followed by substrate addition measured after 20 mins
[5] = biological target: T1, Dihydroorotate dehydrogenase (quinone), mitochondrial; experiment: Inhibition of DHODH (unknown origin) using L-DHO, DUQ, DCIP as substrate at 1 uM preincubated for 30 mins followed by substrate addition measured after 20 mins by multilabel plate reader analysis relative to control

T1 sequence (Q02127 whole entry): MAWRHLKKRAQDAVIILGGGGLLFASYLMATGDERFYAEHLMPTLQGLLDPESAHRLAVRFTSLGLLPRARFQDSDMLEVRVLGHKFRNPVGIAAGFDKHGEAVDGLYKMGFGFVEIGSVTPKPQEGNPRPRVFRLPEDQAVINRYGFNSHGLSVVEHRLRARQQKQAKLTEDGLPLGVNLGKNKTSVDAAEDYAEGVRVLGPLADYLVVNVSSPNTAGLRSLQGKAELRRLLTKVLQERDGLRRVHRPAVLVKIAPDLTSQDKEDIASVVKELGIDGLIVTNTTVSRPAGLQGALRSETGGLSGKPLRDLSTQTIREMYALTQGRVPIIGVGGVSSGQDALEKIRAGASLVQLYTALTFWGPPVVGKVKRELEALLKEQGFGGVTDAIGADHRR
Chain of Poly [ADP-ribose] polymerase 1 (P09874 whole entry): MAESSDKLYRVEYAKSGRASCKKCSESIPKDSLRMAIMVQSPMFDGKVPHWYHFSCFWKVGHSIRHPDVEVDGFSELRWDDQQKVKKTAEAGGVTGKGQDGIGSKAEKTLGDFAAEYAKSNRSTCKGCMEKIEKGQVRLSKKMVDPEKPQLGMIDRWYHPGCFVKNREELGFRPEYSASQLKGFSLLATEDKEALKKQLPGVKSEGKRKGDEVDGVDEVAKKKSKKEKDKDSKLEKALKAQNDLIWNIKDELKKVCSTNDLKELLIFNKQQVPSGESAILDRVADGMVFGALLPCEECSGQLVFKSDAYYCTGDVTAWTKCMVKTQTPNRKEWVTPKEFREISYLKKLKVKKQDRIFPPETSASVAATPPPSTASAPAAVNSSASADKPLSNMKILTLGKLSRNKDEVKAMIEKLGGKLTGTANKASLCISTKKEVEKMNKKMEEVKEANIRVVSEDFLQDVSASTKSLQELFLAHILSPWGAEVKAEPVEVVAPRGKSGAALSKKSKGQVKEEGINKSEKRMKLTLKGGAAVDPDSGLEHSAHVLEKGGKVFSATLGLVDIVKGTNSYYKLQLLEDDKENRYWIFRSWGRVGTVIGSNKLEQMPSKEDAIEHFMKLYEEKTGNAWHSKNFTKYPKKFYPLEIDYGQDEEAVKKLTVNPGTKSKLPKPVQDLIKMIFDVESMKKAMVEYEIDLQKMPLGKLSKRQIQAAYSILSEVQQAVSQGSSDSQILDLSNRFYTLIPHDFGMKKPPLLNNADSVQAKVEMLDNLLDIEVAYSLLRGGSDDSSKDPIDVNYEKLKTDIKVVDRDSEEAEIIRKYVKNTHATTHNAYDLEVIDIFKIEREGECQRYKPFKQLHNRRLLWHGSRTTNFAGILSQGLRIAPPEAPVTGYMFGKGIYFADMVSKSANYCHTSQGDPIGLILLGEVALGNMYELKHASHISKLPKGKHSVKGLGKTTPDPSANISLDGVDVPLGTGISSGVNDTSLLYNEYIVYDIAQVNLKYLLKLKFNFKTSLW

IC50 [1] | inhibition [3] | SMILES | further results
1.28 µM |  | NC(=O)c1cc(F)cc2[nH]c(-c3ccc(-c4cccc(NC(=O)C5CC5)c4)cc3F)nc12 | 
0.029 µM |  | NC(=O)c1cccc2[nH]c(-c3ccc(-c4cncc(C(=O)N5CCCC5)c4)cc3)nc12 | 
 |  | CC(=O)Nc1ccc(COc2ccc(-c3ccc(-c4nc5c(C(=O)O)cc(C)cc5[nH]4)cc3)cc2)cc1 | IC50 [2]: 0.013 µM
 |  | CC(=O)Nc1cccc(-c2ccc(-c3nc4c(C(=O)O)cc(C)cc4[nH]3)cc2)c1 | IC50 [2]: 1.38 µM
10.6 µM |  | CC(=O)Nc1ccccc1COc1ccc(-c2ccc(-c3nc4c(C(=O)O)cc(C)cc4[nH]3)cc2)cc1 | IC50 [2]: 0.3 µM
0.084 µM |  | NC(=O)c1cc(F)cc2[nH]c(-c3ccc(-c4ccc(NC(=O)C5CC5)cc4F)cc3F)nc12 | 
 | < 15% | COc1ccc(-c2nc3c(C(N)=O)cc(C)cc3[nH]2)cc1 | 
2.28 µM | < 15% | NC(=O)c1cccc2[nH]c(-c3ccc(-c4ccc(OCCCN5CCCCC5)cc4)cc3)nc12 | 
0.31 µM |  | NC(=O)c1cccc2[nH]c(-c3ccc(-c4ccc(C(=O)N5CCCC5)cc4)cc3)nc12 | 
 |  | O=C(O)c1cccc2[nH]c(-c3ccc(-c4ccccc4)cc3)nc12 | IC50 [4]: 0.75 µM
0.72 µM |  | NC(=O)c1cccc2[nH]c(-c3ccc(-c4ccc(OCCN5CCCCC5)cc4)cc3)nc12 | 
 | < 15% | Cc1cc(C(N)=O)c2nc(-c3ccc(-c4ccc(C(=O)N5CCCC5)cc4)cc3)[nH]c2c1 | 
0.71 µM |  | NC(=O)c1cccc2[nH]c(-c3ccc(-c4ccccc4)cc3)nc12 | IC50 [2]: 9.8 µM
 | < 15% | NC(=O)c1cccc2[nH]c(-c3ccc(C(F)(F)F)cc3)nc12 | 
 |  | Cc1cc(C(N)=O)c2nc(-c3ccc(-c4ccccc4)cc3)[nH]c2c1 | IC50 [2]: 7.8 µM
 |  | CC(=O)Nc1ccc(-c2ccc(-c3nc4c(C(=O)O)cc(C)cc4[nH]3)cc2)cc1 | IC50 [2]: 0.21 µM
0.061 µM |  | NC(=O)c1cccc2[nH]c(-c3ccc(-c4cncc(CN5CCCC5)c4)cc3)nc12 | 
1.72 µM | < 15% | CCC(=O)Nc1ccc(-c2ccc(-c3nc4c(C(N)=O)cc(F)cc4[nH]3)cc2)cc1 | 
0.98 µM |  | COc1cc(-c2ccc(-c3nc4c(C(N)=O)cc(F)cc4[nH]3)c(F)c2)ccc1NC(=O)C1CC1 | 
0.032 µM |  | NC(=O)c1cccc2[nH]c(-c3ccc(-c4ccc(N)nc4)cc3)nc12 | 
0.012 µM | < 15% | NC(=O)c1cccc2[nH]c(-c3ccc(-c4ccc(C(=O)N5CCCC5)nc4)cc3)nc12 | 
 | < 15% | COc1ccc(-c2nc3c(C(N)=O)cccc3[nH]2)cc1 | 
5.96 µM | < 15% | COc1cc(-c2ccc(-c3nc4c(C(N)=O)cc(F)cc4[nH]3)cc2)ccc1NC(=O)C1CC1 | 
0.049 µM |  | CC(=O)Nc1ccc(-c2ccc(-c3nc4c(C(N)=O)cccc4[nH]3)cc2)cn1 | 
 | < 15% | Cc1cc(C(N)=O)c2nc(-c3ccc(C(F)(F)F)cc3)[nH]c2c1 | 
0.46 µM |  | CC(=O)Nc1cccc(-c2ccc(-c3nc4c(C(N)=O)cccc4[nH]3)cc2)c1 | inhibition [5]: 45%
 |  | CC(=O)Nc1cccc(COc2ccc(-c3ccc(-c4nc5c(C(=O)O)cc(C)cc5[nH]4)cc3)cc2)c1 | IC50 [2]: 0.028 µM
 | < 15% | Cc1cc(C(N)=O)c2nc(-c3ccc(C#N)cc3)[nH]c2c1 | 
0.14 µM |  | CC(=O)Nc1ccccc1-c1ccc(-c2nc3c(C(N)=O)cccc3[nH]2)cc1 | 
